The entries come from a sample that favours hits as a whole.
CHOP UPR activ: apoptotic UPR (CHOP) activation | CHO-CHOP luciferase reporter, luminescence; percent of tunicamycin response over DMSO baseline | activation, % at 10 µM | 330,000 compounds, 0.34% hits | AID 449763;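 active = at 10 µM dose, activation of 40% or more, normalized to positive control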;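 also: 100% = tunicamycin at 10 µg/mL and 0% = DMSO alone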
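measured by = luciferase luminescence | assay system = CHO-CHOP cells, stable luciferase reporter of PERK-eIF2a-CHOP signalling | amount = 500 reporter cells seeded per well | timing = 6 h compound exposure at 37 °C after overnight seeding | controls = positive tunicamycin 10 µg/mL, negative DMSO alone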
TLR4-MyD88 BLA: TLR4-MyD88 interaction inhibition in cells; O00206+Q99836; HeLa CL3-4 TLR4/MyD88 BLA complementation, FRET ratio; inhibition, % at 8.4 µM; 200,000 compounds, 0.18% hits; AID 861; in the data active = inhibition above about 25%;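 also: 0% = vehicle and 100% = reference inhibitor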
CHOP inh: CHOP inhibition in unfolded protein response; CHO-K1 CHOP-promoter luciferase, tunicamycin-induced, 15-18 h; inhibition, % at 10 µM; 220,000 compounds, 3.8% hits;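 active = compounds that reduced the stress-induced luciferase reporter signal by more than about 70% of percent inhibition, limit read from the data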;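 also: 0% = tunicamycin plus vehicle and 100% = wells without tunicamycin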
TLR9-MyD88 block: blocks human TLR9 binding to MyD88. Q9NR96+Q99836. CHO BLA complementation TLR9-MyD88, CCF4 FRET ratio. inhibition, % at 4.98 µM. 340,000 compounds, 0.21% hits;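 active = inhibition above the mean over all tested compounds plus 3 SD, cut at about 21% in these data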;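 also: 0% = DMSO only wells and 100% = clavulanate BLA inhibitor control wells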
UPR XBP1 act: activators of adaptive arm of unfolded protein response (XBP1); 330,000 compounds, 0.33% hits; AID 463104; activation, % at 20 µM; CHO-XBP1 luciferase reporter, IRE1-XBP1 UPR activation, luminescence; percent of tunicamycin response, DMSO as zero;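 active = versus positive control, 20 µM dose yields 30% or more activation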;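 also: 100% = tunicamycin at 10 µg/mL and 0% = DMSO only wells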
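Material – CHO cell line with stable XBP1 luciferase reporter · Buffer or medium – F12 plus 10% FBS · Compound – single point, 20 µM final compound, 1% DMSO · Schedule – 16-18 h cell attachment at 37 °C, then 6 h compound exposure · Signal – Steady-Glo luminescence read · Benchmarks – high control tunicamycin 10 µg/mL final, low control DMSO vehicle only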
NOD2-RIPK2 inh: inhibitors of human NOD2-RIPK2 interaction; CHO BLA complementation NOD2-RIPK2, CCF4 ratio; inhibition, % at 4.98 µM; 360,000 compounds, 0.38% hits; O43353; in the data active = inhibition above about 21%;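 also: 0% = vehicle only and 100% = reference blocker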
NOD2 RIPK2 conf: confirmation of human NOD2-RIPK2 interaction inhibitors; shares compounds with NOD2-RIPK2 inh; CHO cells, NOD2-RIPK2 BLA complementation, CCF4 FRET; inhibition, % at 4.98 µM; 1,200 compounds, 70% hits; AID 624370;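 active = mean inhibition across replicates above a set limit taken from the earlier primary screen, cut at about 21% in these data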;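 also: 0% = DMSO-only wells and the high end = clavulanate BLA-blocked wells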
BLA counter: hits BLA reporter in NOD2-RIPK2 inhibitor counterscreen | shares compounds with NOD2-RIPK2 inh | CHO BLA reporter, CCF4 FRET ratio | inhibition, % at 4.98 µM | 1,200 compounds, 57% hits;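 active = mean inhibition above the low-control mean inhibition plus three low-control SD, cut at about 11% in these data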;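 also: 0% = DMSO only wells and 100% = clavulanate high control wells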
Numbers without * were called inactive; . = not tested or not shown.

SMILES	CHOP UPR activ	TLR4-MyD88 BLA	CHOP inh	TLR9-MyD88 block	UPR XBP1 act	NOD2-RIPK2 inh	NOD2 RIPK2 conf	BLA counter
COc1ccccc1OCCn1cc(/C=C(\C#N)C(=O)NCc2cccs2)c2ccccc21	-2.3	8.3	45.3	-0.1	-1.8	28.8*	-8.3	-0.2
CCCCNC(=O)C(C)N(CCN(C)C)C(=O)CCCN1C(=O)NC(c2ccc([N+](=O)[O-])cc2)C(C(=O)OCc2ccccc2)=C1C (centres undefined)	2.1	.	.	0.5	-1.7	21.9*	2.1	-13.1
Cc1ccc(-c2nn3c(C)nnc3s2)cc1NC(=O)c1ccc(-c2cccc(Cl)c2)o1	1.7	-8.4	50.2	8.3	-1.1	-15.4	.	.
CC(C)CC(C(=O)OCC(=O)Nc1cccc(Cl)c1)N1C(=O)C2CC=CCC2C1=O (centres undefined)	-0.7	6.8	47.5	0.2	-2.0	21.7*	-1.7	-3.0
CCN1CCN(c2ccc(NC(=O)COc3ccc([N+](=O)[O-])cc3)cc2)CC1	-0.6	.	.	-0.2	-3.3	21.0*	-1.7	-2.0
Cc1ccc(CNS(=O)(=O)c2c(C(=O)N3CCCCCC3)c(C)n(C)c2C)cc1	0.1	.	.	3.2	-3.3	54.1*	-1.3	0.0
CS(=O)(=O)c1ccc(C(=O)OCC(=O)N2CCOCC2)cc1[N+](=O)[O-]	.	.	.	.	.	9.9	.	.
c1ccc(-c2nc(-c3ccccn3)no2)cc1	-7.7	6.0	59.7	0.3	-9.3	-10.4	.	.
CC(C)C[C@@H]1NC(=O)[C@H](Cc2ccccc2)N(C)C(=O)[C@H](C)NC(=O)c2ccccc2NC(=O)[C@H](Cc2ccc(O)cc2)N(C)C1=O	7.6	.	2.0	-3.9	0.9	-6.2	.	.
CCOC(=O)n1c(=O)n(Cc2cccc(F)c2)c2ccccc21	-1.0	-13.7	18.2	1.2	-3.9	7.0	.	.
Cc1nn2cc(-c3cccc(Cl)c3)cnc2c1Br	3.7	5.8	-36.7	-3.6	4.6	1.0	.	.
CCOC(=O)c1ccc2c(c1)nc(SCC(=O)c1ccco1)n2CC	4.5	1.9	27.9	-9.5	-1.0	-7.8	.	.
COc1ccc(NC(=O)CSc2nc3cccnc3n2C)cc1	0.3	-13.7	7.9	-4.1	-1.1	32.4*	11.1	-3.9
Cc1ccc(NCC(=O)Nc2ccc(Br)cc2)cc1F	-0.2	-0.7	17.9	7.4	0.8	-9.4	.	.
C=CC(=O)N1C/C(=C/c2ccc(Cl)cc2)C(=O)/C(=C\c2ccc(Cl)cc2)C1	.	.	.	8.5	.	45.1*	54.4*	6.9
NS(=O)(=O)c1ccc(N/C=C\C(=O)c2ccc3ccccc3c2)cc1	2.2	1.7	-26.2	1.0	2.6	24.2*	4.4	11.8*
N#CC(=C1C=C(Br)C(=NO)C=C1Cl)c1ccc(Cl)cc1	.	.	.	-0.8	.	9.2	.	.
O=C(Cn1sc2ccccc2c1=O)Nc1ccc(F)cc1	.	.	.	10.6	.	24.8*	25.2*	1.2
CCCCOC(=O)c1ccc(O)cc1	1.5	-1.5	0.4	1.9	1.1	10.4	.	.
FC(F)(F)c1cnc2c(c1)Nc1ccccc1S2	1.2	-2.2	43.6	10.2	-4.5	21.7*	8.7	5.0
O=C(CCN1CCN(CCO)CC1)Nc1ccc(OCc2ccccc2)cc1	-1.8	-0.1	2.2	4.3	1.0	4.3	.	.
Cc1c(O)ccc2cc(S(=O)(=O)c3ccccc3)c(=O)oc12	0.5	.	.	-0.9	-1.9	34.0*	33.4*	57.9*
N#Cc1cc(Oc2cccc3cccnc23)c(-n2nnc3ccccc32)cc1C#N	0.3	3.0	-3.0	19.4	-1.1	70.1*	-11.3	-3.1
COc1ccc(C=NNc2ccc([N+](=O)[O-])cc2S(=O)(=O)Nc2ccccc2C(=O)O)cc1OC	-0.5	.	.	8.6	-2.1	27.0*	36.1*	35.7*
